# Experimental data: article PMC4871731 (Nature chemical biology, 2016)
# Peptide text beside a SMILES is read from it. * marks the point of attachment. Cbz = O=C(OCc1ccccc1)*
# Tests used:
# human CLRN1^N48K [1] = molecular target: T1, human CLRN1^N48K (Homo sapiens, UniProt P58418, N48K); assay: Combined treatment with cycloheximide and washout; assay type: cell-based; conditions: for levels of CLRN1^N48K after 6 h treatment (T0): D6 cells, vs DMSO, bortezomib 50 nM, MG132 50 µM, O03 16.8 µM
# T1 sequence (P58418 1-232 N48K): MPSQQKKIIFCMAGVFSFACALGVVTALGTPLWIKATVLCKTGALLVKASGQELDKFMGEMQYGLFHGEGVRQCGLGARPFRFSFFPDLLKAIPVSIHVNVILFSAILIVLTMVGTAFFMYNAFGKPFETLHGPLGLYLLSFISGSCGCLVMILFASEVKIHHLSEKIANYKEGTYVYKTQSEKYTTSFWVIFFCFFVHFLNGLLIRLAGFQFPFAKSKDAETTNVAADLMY
# Summary of the method: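 D6 cells at 70% confluency were treated 6 h with bortezomib (50 nM), MG132 (50 µM) or test compound (16.8 µM); […]. Cells were then cultured 6 h more in 100 µM cycloheximide with or without the same agent. In the washout arm, compound-pretreated cells were washed and held 6 h in cycloheximide without compound. Read-out was CLRN1N48K by immunoblot.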
# human CLRN1^N48K [2] = molecular target: T1, human CLRN1^N48K; assay: Effect of HSP90 inhibition on CLRN1N48K expression; assay type: cell-based; conditions: D6 cells, 17-AAG 20 µM applied alone
# Summary of the method: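 D6 cells were treated for 24 h with 20 µM 17-AAG, test compound (2.90 µM), 50 nM bortezomib, or DMSO vehicle. In one arm, cells were pre-incubated 6 h with 17-AAG before test compound was added for 24 h. Cells were then harvested for CLRN1N48K immunoblotting.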
# human CLRN1^N48K [3] = molecular target: T1, human CLRN1^N48K; assay: Automated HTS, D6 cell-based immunofluorescence assay; conditions: D6 cell line, 25 nM
# Summary of the method: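 Primary screen of about 50,000 library compounds. Cells were fixed in 4% formaldehyde for 20 min, washed with PBST and stained with anti-HA for 90 min at room temperature. Fluorescence intensity per cell area came from six images per well and was normalised per plate to bortezomib and untreated controls to give percent activity.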
# human CLRN1^N48K-Venus = assay: Dual color; assay type: cell-based; conditions: 16.8 µM test compound or 50 nM bortezomib, 24 h, vs no treatment
# Summary of the method: (§1)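 Cell line stably co-expressing CLRN1N48K-Venus-1D4 and DsRed-Express-DR, grown to 70% confluency. Treatment was 16.8 µM test compound in triplicate for 24 h, with 50 nM bortezomib as positive and DMSO as negative control. Cells were fixed in 4% formaldehyde, washed with PBS and imaged by inverted fluorescence microscopy. Venus and DsRed intensities were quantified in 15 equal-sized cell-containing regions per well, three wells per treatment.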
# [4] = test system: DsRed-Express-DR (reporter for proteasome-mediated protein degradation); assay: Dual color; assay type: cell-based; conditions: 16.8 µM test compound or 50 nM bortezomib, 24 h, vs no treatment
# Summary of the method: as §1
# human CLRN1^N48K [5] = molecular target: T1, human CLRN1^N48K; assay: Immunoblotting of CLRN1N48K in D6 cells; assay type: cell-based; conditions: 24 h, O03 16.8 µM, B03 16.8 and 1.68 µM, bortezomib 50 nM
# Summary of the method: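 D6 cells at 70% confluency were treated for 24 h with bortezomib (50 nM) or test compounds at 16.8 µM (one also at 1.68 µM), with DMSO at 0.25% (v/v) final. Lysates were then immunoblotted for CLRN1N48K.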
# CLRN1 mRNA = assay: Reverse transcription and quantitative PCR in D6 cells; assay type: cell-based, human; conditions: 24 h, O03 16.8 µM, bortezomib 50 nM
# Summary of the method: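 D6 cells at 70% confluency were treated in triplicate for 24 h with 50 nM bortezomib, 16.8 µM test compound, or 0.25% DMSO. Total RNA was isolated with TRIzol. 5 µg RNA was DNase I-treated and reverse-transcribed with M-MLV using a mix of dT12, dT15 and dT18 primers (10 µM each), followed by quantitative PCR.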
structure (smiles),measurement,setting,value
C[C@@H]1C[C@@H]([C@H](O)CC2CC(=O)NC(=O)C2)C(=O)[C@@H](C)C1 [cycloheximide],synthesis of CLRN1^N48K,human CLRN1^N48K [1]; 100 µM cycloheximide,confirmed to inhibit the synthesis of CLRN1^N48K
"C=CCNC1=C2C[C@@H](C)C[C@H](OC)[C@H](O)[C@@H](C)/C=C(\C)[C@H](OC(N)=O)[C@@H](OC)/C=C\C=C(/C)C(=O)NC(=CC1=O)C2=O [17-AAG, 17-N-allylamino-17-demethoxygeldanamycin]",amount of CLRN1^N48K,human CLRN1^N48K [2],did not alter the amount of CLRN1^N48K
CC(C)C[C@H](NC(=O)[C@H](Cc1ccccc1)NC(=O)c1cnccn1)B(O)O [bortezomib],amount of CLRN1^N48K,human CLRN1^N48K [3],increased amount
same,Venus fluorescence,human CLRN1^N48K-Venus,increased both Venus and DsRed
same,DsRed fluorescence,[4],increased both Venus and DsRed
same,CLRN1^N48K level by immunoblotting,human CLRN1^N48K [5],increased dramatically
same,CLRN1^N48K mRNA level,CLRN1 mRNA,not affected
same,stability of CLRN1^N48K after washout,"human CLRN1^N48K [1]; 6 h compound, washout, then 6 h with cycloheximide without compound",effective in stabilizing and protecting CLRN1^N48K from degradation
same,levels of CLRN1^N48K after 6 h treatment (T0),human CLRN1^N48K [1],increased levels of CLRN1^N48K
CC(C)C[C@@H](C=O)NC(=O)[C@H](CC(C)C)NC(=O)[C@H](CC(C)C)NC(=O)OCc1ccccc1 [MG132] (Cbz-Leu-Leu-Leu-aldehyde),levels of CLRN1^N48K after 6 h treatment (T0),human CLRN1^N48K [1],increased levels of CLRN1^N48K
